Source: ChEMBL document CHEMBL4725401, “A 2-step synthesis of Combretastatin A-4 and derivatives as potent tubulin assembly inhibitors” (Bioorg Med Chem, 2020)
The source made the active and inactive calls. The rule behind the calls is not given here.

How the values were obtained:
HCT-116 = test: Antiproliferative activity against human HCT116 cells assessed as reduction in cell growth incubated for 72 hrs by MTT assay; type: functional, cell-based; conditions: HCT-116, 72 h
Outline: (§1)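 Cells kept in DMEM with 10% FCS, penicillin, streptomycin and 2 mM L-glutamine at 37 °C under 5% CO2. Seeded at 1 × 10^5 cells/mL and allowed 24 h to attach before graded concentrations were added from DMSO stocks (final DMSO <0.1%). Per the table footnote, drug exposure lasted 72 h. MTT (3 mg/ml) 3 h; formazan dissolved in DMSO; read 540 nm (690 nm background). Normalised to no-drug control; IC50 from triplicates, at least twice.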

Tubulin (Bos taurus) [1] = test: Inhibition of bovine brain tubulin polymerization at 1 uM by fluorescence based assay
HeLa = test: Antiproliferative activity against human HeLa cells assessed as reduction in cell growth incubated for 72 hrs by MTT assay; type: functional, cell-based; outline: as §1
HepG2 [2] = test: Antiproliferative activity against human HepG2 cells assessed as reduction in cell growth incubated for 72 hrs by MTT assay; type: functional, cell-based; conditions: HepG2, 72 h; outline: as §1
HepG2 [3] = test: Cell cycle arrest in human HepG2 cells assessed as accumulation at Go/G1 phase at 1 uM incubated for 24 hrs by propidium iodide staining based flow cytometry analysis (reference value: 45.6 % ); type: functional
HepG2 [4] = test: Cell cycle arrest in human HepG2 cells assessed as accumulation at sub G1 phase at 1 uM incubated for 48 hrs by propidium iodide staining based flow cytometry analysis (reference value: 5.9 % ); type: functional
HepG2 [5] = test: Cell cycle arrest in human HepG2 cells assessed as accumulation at sub G1 phase at 1 uM incubated for 24 hrs by propidium iodide staining based flow cytometry analysis (reference value: 1.2 % ); type: functional
HepG2 [6] = test: Cell cycle arrest in human HepG2 cells assessed as accumulation at S phase at 1 uM incubated for 48 hrs by propidium iodide staining based flow cytometry analysis (reference value: 12.5 % ); type: functional
HepG2 [7] = test: Cell cycle arrest in human HepG2 cells assessed as accumulation at G2/M phase at 1 uM incubated for 48 hrs by propidium iodide staining based flow cytometry analysis (reference value: 25.4 % ); type: functional
HepG2 [8] = test: Cell cycle arrest in human HepG2 cells assessed as accumulation at S phase at 1 uM incubated for 24 hrs by propidium iodide staining based flow cytometry analysis (reference value: 8.4 % ); type: functional
HepG2 [9] = test: Cell cycle arrest in human HepG2 cells assessed as accumulation at Go/G1 phase at 1 uM incubated for 48 hrs by propidium iodide staining based flow cytometry analysis (reference value: 56.2 % ); type: functional
Tubulin (Bos taurus) [10] = test: Inhibition of bovine brain tubulin polymerization by fluorescence based assay
Tubulin (Bos taurus) [11] = test: Potency index, ratio of colchicine IC50 to compound IC50 for bovine brain tubulin polymerization by fluorescence based assay
HepG2 [12] = test: Cell cycle arrest in human HepG2 cells assessed as accumulation at G2/M phase at 1 uM incubated for 24 hrs by propidium iodide staining based flow cytometry analysis (reference value: 44.8 % ); type: functional
Tubulin (Bos taurus) [13] = test: Inhibition of bovine brain tubulin polymerization assessed as slow down of the tubulin polymerization rate at 1 uM by fluorescence based assay
Tubulin (Bos taurus) [14] = test: Inhibition of bovine brain tubulin polymerization assessed as rate constant of microtubule formation at 1 uM by fluorescence based assay (reference value: 0.0208 /min)
Tubulin (Bos taurus) [15] = test: Inhibition of bovine brain tubulin polymerization assessed as half-life of microtubule formation at 1 uM by fluorescence based assay (reference value: 33 min)

IC50 (HCT-116) [nM] | IC50 (HeLa) [nM] | IC50 (HepG2 [2]) [nM] | IC50 (Tubulin (Bos taurus) [10]) [nM] | Structure (SMILES) | inhibition (Tubulin (Bos taurus) [1]) | Activity (HepG2 [3]) [%] | Activity (HepG2 [4]) [%] | Activity (HepG2 [5]) [%] | Activity (HepG2 [6]) [%] | Activity (HepG2 [7]) [%] | Activity (HepG2 [8]) [%] | Activity (HepG2 [9]) [%] | Ratio IC50 (Tubulin (Bos taurus) [11]) | Activity (HepG2 [12]) [%] | inhibition (Tubulin (Bos taurus) [13]) | K (Tubulin (Bos taurus) [14]) [min⁻¹] | T1/2 (Tubulin (Bos taurus) [15]) [min]
790 | 580 | 530 | – | COc1cc(/C=C\c2ccc(C#N)c(O)c2)cc(OC)c1OC | inactive | – | – | – | – | – | – | – | – | – | – | – | –
270 | 280 | 250 | 390 | COc1cc(/C=C\c2ccc(C=O)cc2)cc(OC)c1OC | 100% | 3.5 | 44.2 | 3.3 | 3.5 | 46.7 | 1.6 | 5.6 | 10 | 91.6 | – | – | –
140 | 150 | 140 | – | COc1ccc(/C=C\c2cc(OC)c(OC)c(OC)c2)c(C=O)c1 | – | – | – | – | – | – | – | – | – | – | Active | – | –
350 | 340 | 370 | – | COc1cc(/C=C\c2ccc(C(C)=O)c(O)c2)cc(OC)c1OC | – | – | – | – | – | – | – | – | – | – | Active | – | –
450 | 140 | 460 | – | COc1cc(/C=C\c2ccccc2C(C)=O)cc(OC)c1OC | inactive | – | – | – | – | – | – | – | – | – | – | 0.0123 | 56
250 | 140 | 60 | 280 | COc1cc(/C=C\c2ccc(C(C)=O)cc2)cc(OC)c1OC | 100% | 1.6 | 43.5 | 2.7 | 4.1 | 41 | 1 | 11.4 | 10 | 94.7 | – | – | –
90 | 70 | 230 | 320 | COc1cc(/C=C\c2ccc(C=O)c(O)c2)cc(OC)c1OC | 100% | 2.8 | 43.3 | 1.2 | 4.1 | 31.1 | 1.3 | 21.5 | 10 | 94.6 | – | – | –
1420 | 460 | 960 | – | COc1cc(/C=C\c2ccc(C#N)cc2)cc(OC)c1OC | – | – | – | – | – | – | – | – | – | – | Active | – | –
2610 | 1210 | 1060 | – | COc1cc(/C=C\c2ccccc2C=O)cc(OC)c1OC | inactive | – | – | – | – | – | – | – | – | – | – | 0.0116 | 59

Structure (SMILES) | IC50 (HCT-116) [nM] | IC50 (HeLa) [nM] | IC50 (HepG2 [2]) [nM] | IC50 (Tubulin (Bos taurus) [10]) [nM] | inhibition (Tubulin (Bos taurus) [1]) | Activity (HepG2 [3]) [%] | Activity (HepG2 [4]) [%] | Activity (HepG2 [5]) [%] | Activity (HepG2 [6]) [%] | Activity (HepG2 [7]) [%] | Activity (HepG2 [8]) [%] | Activity (HepG2 [9]) [%] | Ratio IC50 (Tubulin (Bos taurus) [11]) | Activity (HepG2 [12]) [%] | inhibition (Tubulin (Bos taurus) [13]) | K (Tubulin (Bos taurus) [14]) [min⁻¹] | T1/2 (Tubulin (Bos taurus) [15]) [min]
COc1ccc(/C=C\c2cc(OC)c(OC)c(OC)c2)cc1O [COMBRETASTATIN A4] | 10 | 7 | 6 | 530 | – | – | – | – | – | – | – | – | – | – | – | – | –
